{"source": "paper PMC3654864", "about": "(Journal of medicinal chemistry, 2012)", "key": {"[1]": {"system": "LNCaP prostate cancer cell lines", "assay": "MTT cytotoxicity assay in LNCaP cells", "type": "cell-based, human", "settings": "7 day, relative to compound 13"}, "[2]": {"system": "PC3 prostate cancer cell lines", "assay": "MTT cytotoxicity assay in PC3 cells", "type": "cell-based, human"}, "healthy mice": {"system": "healthy mice", "assay": "In-vivo toxicity study in healthy mice", "settings": "for appearance of mice / percent weight loss relative to control mice: 33 mg/kg; for appearance of mice: 48 hours; for percent weight loss relative to control mice: within 48 hours of daily dosing; for toxicity on three-week follow-up: after 100 mg/kg iv daily for five days, studied for three weeks; for percent weight change within 48 hours versus control group: 100 mg/kg; for signs of toxicity: 100 mg/kg body weight daily for five days"}, "[3]": {"system": "PC3 and LNCaP prostate cancer cell lines", "assay": "In-vitro cytotoxicity in PC3 and LNCaP, summary statements for both lines", "type": "cell-based, human", "how_it_was_run": "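MTT colorimetric assay on human prostate cancer cells (androgen receptor-positive LNCaP, androgen receptor-negative PC3). Cells were exposed to six concentrations of test compound for 7 days, with viable cells read spectrophotometrically on days 3, 5 and 7. IC50 was taken from the day-7 read. Emetine was run in the same assay.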"}, "[4]": {"assay": "pH-responsive hydrolysis to emetine in phosphate buffer, quantified by HPLC", "type": "physicochemical", "settings": "for activation to emetine at pH 5.5: pH 5.5, over a 48 h period; for percent emetine released (hydrolysis to emetine) at pH 6.5: phosphate buffer pH 6.5, 37 °C", "how_it_was_run": "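Pure test compound was incubated at 37 °C in aqueous phosphate buffer at pH 5.5, 6.5 or 7.4 for 24–48 h; stability at pH 7.4 was followed up to 5 days. Samples were analysed by HPLC to quantify released emetine. Percent conversion is the percent emetine in the sample mixture.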"}, "[5]": {"settings": "PC3, Figures 4a-f, time at which optimum IC50 is reached or pattern"}}, "note": "pIC50: −log10 of the molar value. Read-outs that look alike come from different tables or passages of the source."}
{"smiles": "CC[C@H]1CN2CCc3cc(OC)c(OC)cc3[C@@H]2C[C@@H]1C[C@@H]1c2cc(OC)c(OC)cc2CCN1C(=S)SCc1ccccc1", "note": "[Compound 14]", "values": [{"measurement": "fold increase of IC50 relative to 13", "setting": "[1]", "result": "about 24 fold"}, {"measurement": "fold increase of IC50 relative to 13", "setting": "[2]; PC3, 7 day, relative to compound 13", "result": "~18", "unit": "fold"}, {"measurement": "progress of cytotoxicity (IC50) over day 3, 5 and 7", "setting": "[2]; [5]", "result": "progressive decrease in IC50 values"}]}
{"smiles": "CC[C@H]1CN2CCc3cc(OC)c(OC)cc3[C@@H]2C[C@@H]1C[C@H]1NCCc2cc(OC)c(OC)cc21.Cl.Cl", "note": "[emetine, Emetine, reference compound]", "values": [{"measurement": "lethality", "setting": "healthy mice; iv, 33 mg/kg body weight, within the period of study", "result": "did not kill the mice"}, {"measurement": "average weight loss over a 48 hour period", "setting": "healthy mice; iv, 33 mg/kg daily dosing", "result": "about 3.6%"}, {"measurement": "appearance of mice", "setting": "healthy mice; iv", "result": "appeared lethargic"}, {"measurement": "percent weight loss relative to control mice", "setting": "healthy mice; iv", "result": "about 4"}, {"measurement": "lethality", "setting": "healthy mice; iv, single dose 100 mg/kg body weight, within 48 hours", "result": "killed all three mice"}, {"measurement": "pIC50", "setting": "[3]; Homo sapiens, LNCaP, read-out: IC50 range of emetine", "result": "7.48 to 7.63"}]}
{"smiles": "CC[C@H]1CN2CCc3cc(OC)c(OC)cc3[C@@H]2C[C@@H]1C[C@@H]1c2cc(OC)c(OC)cc2CCN1C(=O)NCc1ccccc1", "note": "[Compound 7]", "values": [{"measurement": "progress of cytotoxicity (IC50) over day 3, 5 and 7", "setting": "[2]", "result": "reach an optimum by day 3"}]}
{"smiles": "CC[C@H]1CN2CCc3cc(OC)c(OC)cc3[C@@H]2C[C@@H]1C[C@@H]1c2cc(OC)c(OC)cc2CCN1C(=S)NCc1ccc(Cl)cc1", "note": "[Compound 6]", "values": [{"measurement": "progress of cytotoxicity (IC50) over day 3, 5 and 7", "setting": "[2]; [5]", "result": "reach an optimum by day 3"}]}
{"smiles": "CC[C@H]1CN2CCc3cc(OC)c(OC)cc3[C@@H]2C[C@@H]1C[C@@H]1c2cc(OC)c(OC)cc2CCN1C(=O)/C=C(/C)C(=O)O", "note": "[Compound 22]", "values": [{"measurement": "activation to emetine at pH 5.5", "setting": "[4]", "result": "activated to emetine"}, {"measurement": "percent emetine released (hydrolysis to emetine) at pH 6.5", "setting": "[4]; within 48 hours", "result": "~80", "unit": "%"}]}
{"smiles": "CC[C@H]1CN2CCc3cc(OC)c(OC)cc3[C@@H]2C[C@@H]1C[C@@H]1c2cc(OC)c(OC)cc2CCN1C(=O)/C=C\\C(=O)[O-].[Na+]", "note": "[Compound 25]", "values": [{"measurement": "activation to emetine at pH 5.5", "setting": "[4]", "result": "activated to emetine"}]}
{"smiles": "CC[C@H]1CN2CCc3cc(OC)c(OC)cc3[C@@H]2C[C@@H]1C[C@@H]1c2cc(OC)c(OC)cc2CCN1C(=O)NCc1ccc(Cl)cc1", "note": "[Compound 9]", "values": [{"measurement": "progress of cytotoxicity (IC50) over day 3, 5 and 7", "setting": "[2]; [5]", "result": "reach an optimum by day 3"}]}
{"smiles": "CC[C@H]1CN2CCc3cc(OC)c(OC)cc3[C@@H]2C[C@@H]1C[C@@H]1c2cc(OC)c(OC)cc2CCN1C(=O)OCc1ccccc1", "note": "[Compound 15]", "values": [{"measurement": "progress of cytotoxicity (IC50) over day 3, 5 and 7", "setting": "[2]; [5]", "result": "progressive decrease in IC50 values"}]}
{"smiles": "CC[C@H]1CN2CCc3cc(OC)c(OC)cc3[C@@H]2C[C@@H]1C[C@@H]1c2cc(OC)c(OC)cc2CCN1C(=O)/C=C(/CC(=O)[O-])C(=O)[O-].[Na+].[Na+]", "note": "[Compound 27]", "values": [{"measurement": "activation to emetine at pH 5.5", "setting": "[4]", "result": "activated to emetine"}]}
{"smiles": "CC[C@H]1CN2CCc3cc(OC)c(OC)cc3[C@@H]2C[C@@H]1C[C@@H]1c2cc(OC)c(OC)cc2CCN1C(=O)/C=C(/C)C(=O)[O-].[Na+]", "note": "[Compound 26]", "values": [{"measurement": "progress of cytotoxicity (IC50) over day 3, 5 and 7", "setting": "[2]", "result": "an optimum IC50 value was obtained by day 5"}, {"measurement": "activation to emetine at pH 5.5", "setting": "[4]", "result": "activated to emetine"}, {"measurement": "percent emetine released (hydrolysis to emetine) at pH 6.5", "setting": "[4]; within 48 hours", "result": "about 50%"}, {"measurement": "toxicity on three-week follow-up", "setting": "healthy mice", "result": "no noticeable effect of toxicity"}, {"measurement": "percent weight change within 48 hours versus control group", "setting": "healthy mice; iv", "result": "very similar to that obtained for the control group"}, {"measurement": "signs of toxicity", "setting": "healthy mice; iv", "result": "no sign of toxicity"}]}
{"smiles": "CC[C@H]1CN2CCc3cc(OC)c(OC)cc3[C@@H]2C[C@@H]1C[C@@H]1c2cc(OC)c(OC)cc2CCN1C(=O)NCc1ccc(OC)cc1", "note": "[Compound 8]", "values": [{"measurement": "progress of cytotoxicity (IC50) over day 3, 5 and 7", "setting": "[2]", "result": "progressive decrease in IC50 values"}]}
{"smiles": "CC[C@H]1CN2CCc3cc(OC)c(OC)cc3[C@@H]2C[C@@H]1C[C@@H]1c2cc(OC)c(OC)cc2CCN1C(=O)/C=C\\C(=O)O", "note": "[Compound 21]", "values": [{"measurement": "activation to emetine at pH 5.5", "setting": "[4]", "result": "activated to emetine"}, {"measurement": "percent emetine released (hydrolysis to emetine) at pH 6.5", "setting": "[4]; within 48 hours", "result": "about 50%"}]}
{"smiles": "CC[C@H]1CN2CCc3cc(OC)c(OC)cc3[C@@H]2C[C@@H]1C[C@@H]1c2cc(OC)c(OC)cc2CCN1S(=O)(=O)c1ccc(OC)cc1", "note": "[Compound 12]", "values": [{"measurement": "progress of cytotoxicity (IC50) over day 3, 5 and 7", "setting": "[2]", "result": "an optimum IC50 value was obtained by day 5"}]}
{"smiles": "CC[C@H]1CN2CCc3cc(OC)c(OC)cc3[C@@H]2C[C@@H]1C[C@@H]1c2cc(OC)c(OC)cc2CCN1C(=O)CCC(=O)[O-].[Na+]", "note": "[Compound 24]", "values": [{"measurement": "progress of cytotoxicity (IC50) over day 3, 5 and 7", "setting": "[2]", "result": "an optimum IC50 value was obtained by day 5"}]}
{"smiles": "CC[C@H]1CN2CCc3cc(OC)c(OC)cc3[C@@H]2C[C@@H]1C[C@@H]1c2cc(OC)c(OC)cc2CCN1C(=S)[S-].[Na+]", "note": "[Compound 13]", "values": [{"measurement": "progress of cytotoxicity (IC50) over day 3, 5 and 7", "setting": "[2]; [5]", "result": "an optimum IC50 value was obtained by day 5"}, {"measurement": "activation to emetine at pH 5.5", "setting": "[4]", "result": "activated to emetine"}, {"measurement": "percent hydrolysis to emetine at pH 5.5", "setting": "[4]; phosphate buffer pH 5.5, 37 °C, within 48 hours", "result": "about 94.5%"}, {"measurement": "percent emetine released (hydrolysis to emetine) at pH 6.5", "setting": "[4]; within 48 hours", "result": 13.2, "unit": "%"}, {"measurement": "toxicity on three-week follow-up", "setting": "healthy mice", "result": "no noticeable effect of toxicity"}, {"measurement": "appearance of mice", "setting": "healthy mice; iv", "result": "appeared healthy with no noticeable signs of toxicity"}, {"measurement": "percent weight loss relative to control mice", "setting": "healthy mice; iv", "result": "no significant difference"}, {"measurement": "percent weight change within 48 hours versus control group", "setting": "healthy mice; iv", "result": "very similar to that obtained for the control group"}, {"measurement": "signs of toxicity", "setting": "healthy mice; iv", "result": "no sign of toxicity"}, {"measurement": "7th day IC50 fold higher than emetine", "setting": "[3]; LNCaP and PC3, 7th day, relative to emetine", "result": "about 3 fold"}]}
{"smiles": "CC[C@H]1CN2CCc3cc(OC)c(OC)cc3[C@@H]2C[C@@H]1C[C@@H]1c2cc(OC)c(OC)cc2CCN1C(=S)NCc1ccc(OC)cc1", "note": "[Compound 5]", "values": [{"measurement": "progress of cytotoxicity (IC50) over day 3, 5 and 7", "setting": "[2]; [5]", "result": "an optimum IC50 value was obtained by day 5"}]}
